# In the library only some 2.2% were active in any assay of this set; here they are far more common.
# TCR-CD3 inh: human TCR-CD3 binding inhibition; inhibition, % at 9.4 µM; AID 651800; TAMRA-labeled TCR probe fluorescence, biochemical; 360,000 tested, 0.37% active; in the data active = inhibition above about 19%;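 also: recombinant mutant TCR 2C K166C tagged with TAMRA read by polarization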
# TDP2 absorb: TDP2 (human) inhibition, absorbance primary screen; recombinant TDP2, T5PNP hydrolysis, p-nitrophenol absorbance 415 nm; inhibition, % at 12.8 µM; 370,000 tested, 0.34% active;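 active = inhibition above the mean of all tested compounds plus 3 SD, set per campaign, cut at about 25% in these data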
#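 Read-out basis: percent inhibition. System: recombinant human TDP2. Buffer or medium: Mg2+-containing Tris-HCl buffer, pH 7.5. Repeats: single replicate. Timing: reaction 2 h, 37 °C. Benchmarks: high control without enzyme, low control DMSO plus TDP2. Probe or stimulus: 5 mM T5PNP. Doses: 12.8 µM only. Measured by: epi absorbance of p-nitrophenol freed from T5PNP by hydrolysis.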
# SIAE primary: blocks human sialic acid acetylesterase | Q9HAT2 | SIAE FP-Rh probe binding, fluorescence polarization | inhibition, % at 9.66 µM | 370,000 tested, 0.69% active | AID 1053197;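 active = inhibition above a cutoff: mean of compounds within the control limits plus 3 SD of those, cut at about 17% in these data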
# Target sequence (Q9HAT2 whole entry, looked up): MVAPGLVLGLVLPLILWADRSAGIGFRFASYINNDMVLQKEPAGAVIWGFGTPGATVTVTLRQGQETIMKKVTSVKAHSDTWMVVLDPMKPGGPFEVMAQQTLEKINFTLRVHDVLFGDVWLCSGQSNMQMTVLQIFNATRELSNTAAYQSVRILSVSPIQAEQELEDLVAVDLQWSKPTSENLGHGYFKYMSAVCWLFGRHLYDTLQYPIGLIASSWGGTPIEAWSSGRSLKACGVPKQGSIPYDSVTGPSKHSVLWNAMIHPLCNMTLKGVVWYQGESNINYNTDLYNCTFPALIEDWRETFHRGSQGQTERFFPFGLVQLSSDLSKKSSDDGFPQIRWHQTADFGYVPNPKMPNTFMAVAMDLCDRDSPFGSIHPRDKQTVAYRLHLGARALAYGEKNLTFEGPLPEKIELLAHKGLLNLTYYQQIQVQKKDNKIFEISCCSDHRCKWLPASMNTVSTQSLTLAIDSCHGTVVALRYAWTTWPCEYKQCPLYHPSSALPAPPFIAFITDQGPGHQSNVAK
# HTRA1 inh: blocks human HTRA1 serine peptidase; Q92743; AID 504803; 340,000 tested, 0.5% active; inhibition, % at 5.96 µM; recombinant HTRA1, FP-rhodamine activity-based probe, fluorescence polarization; in the data active = inhibition above about 36%
# ABHD4 inh: inhibits mouse alpha/beta hydrolase domain 4; Q8VD66; purified mABHD4, FP-Rh probe fluorescence polarization; inhibition, % at 8.92 µM; 370,000 tested, 0.54% active; AID 720543;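 active = inhibition exceeding the mean over every tested compound plus 3 SD, cut at about 30% in these data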
#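 system = mouse ABHD4 enzyme, wild type | medium = HEPES pH 7.0, NaCl, Pluronic buffer | also added = FP-Rh probe | incubation = Enzyme–compound pre-incubation 45 min, then probe 60 min, both 25 °C | technique = fluorescence polarization, excitation 525 nm, emission 598 nm, BODIPY TMR filters | controls = S159A mutant high control, sample median low control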
# LEDGF integ inh: blocks HIV-1 LEDGF/p75-dependent DNA integration; inhibition, % at 3.7 µM; 370,000 tested, 0.64% active; AID 743269; TR-FRET IN-LEDGF/p75 DNA integration, Eu/Cy5;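 active = inhibition above the screen-wide mean plus 3 SD, cut at about 13% in these data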;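 also: signal is the Cy5 over europium emission ratio at 671 and 618 nm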
# TDP2 confirm: confirmation of human TDP2 inhibitors. shares compounds with TDP2 absorb. recombinant human TDP2, absorbance read-out. inhibition, % at 12.8 µM. 1,100 tested, 22% active; in the data active = inhibition above about 25%
# Hits are given with their value; . = inactive; / = not tested or not shown.
SMILES,TCR-CD3 inh,TDP2 absorb,SIAE primary,HTRA1 inh,ABHD4 inh,LEDGF integ inh,TDP2 confirm
CCCC1=[N+](CC(=O)c2ccc(Br)cc2)CCn2cccc21,.,30,.,.,.,.,.
Cc1cc(Br)cc(Cl)c1OCC(=O)N1CCN(C(=O)c2ccco2)CC1,.,.,.,.,.,.,/
COc1cc(CNCc2ccc(Br)cc2)cc(OC)c1,.,25,.,.,.,.,.
COc1cc(F)ccc1-c1csc(C(C)(O)c2ccc(F)c(F)c2)n1 (configuration not stated),.,.,.,/,.,.,/
CCn1cc(S(=O)(=O)Nc2ncccn2)cn1,.,25,.,.,.,.,.
O=C(Nc1cccc([N+](=O)[O-])c1)c1ccccc1,.,.,.,.,.,.,/
COC(=O)[C@H](C(C)C)N(Cc1cn(Cc2ccccc2)nn1)S(=O)(=O)c1ccc(F)cc1Br,/,.,.,/,.,.,/
C[C@@H]1CN([C@@H](C)CO)C(=O)CCCn2cc(nn2)CO[C@H]1CN(C)C(=O)Nc1ccc(C(C)(C)C)cc1,.,.,.,/,.,.,/
CC(=O)Nc1ccc(S(=O)(=O)N2CCC(NC(=O)C(Cc3cccc(F)c3)NC(C)=O)CC2)cc1 (configuration not stated),.,28.1,.,.,.,.,.
CCCn1nc2cc(C(=O)NCc3ccc(OC(F)(F)F)cc3)ccc2c1OCC,.,.,.,.,.,.,/
CC(C(=O)NC1C=CS(=O)(=O)C1)N1C(=O)/C(=C/c2cccc(Cl)c2)SC1=S (configuration not stated),.,27,.,.,.,.,.
N#CC1=C(N)Oc2n[nH]c(-c3cccs3)c2C1c1cccs1 (configuration not stated),.,29,.,.,.,.,.
O=C1Nc2c(Cl)cc(Cl)cc2C1=O,.,49,.,.,.,.,54
CC(C)CC(=O)N1CCN(Cc2ccc(C(F)(F)F)cc2)CC1,.,30.3,.,.,.,.,.
O=C(Nc1ccc(N2CCN(c3ccc(O)cc3)CC2)cc1)Oc1ccccc1,.,.,.,.,.,.,/
Nc1nc2c(s1)CCc1ccccc1-2,.,30.2,.,.,.,.,.
CCOc1cccc(OCCCCn2cnc3ccccc3c2=O)c1,.,24.5,.,.,.,.,.
CCOC(=O)c1c(-c2ccc(Cl)cc2)csc1NC(=O)CNCc1ccco1,.,32,.,.,.,.,.
O=C(c1ccc(F)cc1)n1ccc2ccc(-c3ccc4ccn(Cc5ccccc5)c4c3)cc21,/,.,.,/,.,.,/
COC1=C(Nc2ccc(O)cc2)C(=O)c2ccccc2C1=O,.,48,.,.,.,.,.
CCOC(=O)CCC(=O)Nc1ccc(S(=O)(=O)Nc2cc(OC)nc(OC)n2)cc1,.,.,.,.,.,.,/
Cc1ccc(S(=O)(=O)N2CCC(O)(c3cccnc3)CC2)cc1,.,.,.,.,.,.,/
COc1cccc(C(=O)N[C@@H](Cc2cccnc2)C(=O)N2CCC[C@H]2C(=O)NCCc2ccccc2Cl)c1,.,.,.,/,.,.,/
CC1(C)CC(=O)C2=C(C1)OC(N)=C(C#N)C2c1ccccc1 (configuration not stated),.,68.1,.,.,.,.,.
COc1cccc(N2CC(C(=O)Nc3nnc(SCCC4OCCO4)s3)CC2=O)c1 (configuration not stated),.,28.7,.,.,.,.,.
SMILES,TCR-CD3 inh,TDP2 absorb,SIAE primary,HTRA1 inh,ABHD4 inh,LEDGF integ inh,TDP2 confirm
CC(=O)N(C)c1ccc(NC(=O)Cc2cccs2)cc1,.,25.1,.,.,.,.,.
O=C(CSc1nnc(-c2ccccc2)n1-c1ccc(Cl)cc1)c1ccc(F)cc1,/,.,.,/,.,.,/
CCOC(=O)[C@@]12CCCC=C1N(CCc1ccc(Cl)cc1)C(=O)[C@H]2CC(=O)NCc1ccc(OC)c(OC)c1,/,.,.,/,.,.,/
CC1=C(C(=O)N2CCCCCC2)CC(CC(=O)NC(c2ccccc2)c2ccccc2)C(=O)N1Cc1ccccc1 (configuration not stated),.,.,.,/,.,.,/
CCOc1ccc(NC(=O)c2cc(-c3ccc(Cl)cc3)nc3ccccc23)cc1,/,.,.,/,.,.,/
COC(=O)/C=C1\SC(=NC(=O)c2ccc(C)cc2)NC1=O,.,.,.,.,.,.,/
Cc1ccc(O)c(N=Cc2sc3ccccc3c2Cl)c1,.,.,.,.,.,.,/
CN(CCO)C(=O)c1nc[nH]c1C(=O)N1CCN(c2ccccc2)CC1,.,.,.,/,.,.,/
Cc1[nH]n(-c2ccccc2)c(=O)c1S(=O)(=O)c1ccccc1,.,49,.,.,.,.,.
C=CCN1C=C2C(=O)C(C)(OC(=O)c3cccs3)C(=O)C=C2C=C1CCCC(=O)OC (configuration not stated),.,26,.,.,.,.,.
COc1cccc(NC(=O)N2CCCC2C(=O)NC23CC4CC(CC(C4)C2)C3)c1 (configuration not stated),.,32.9,.,.,.,.,.
COc1ccccc1N(C(=O)CCl)c1cn(C(C)=O)c2ccccc12,.,.,.,.,.,.,/
COc1cccc(-c2nnc(SCC(=O)Nc3ccc(OCc4ccccc4)cc3)n2Cc2ccco2)c1,/,.,.,/,.,.,/
Cc1ccc(NC2=C(N3CCOCC3)C(=O)c3ccccc3C2=O)cc1,.,60,.,.,.,30,51
Cc1cc(C(F)(F)F)nn1CC(=O)NCc1ccco1,.,31,.,.,.,.,.
O=C(Cn1nnc(-c2ccc(N3CCOCC3)cc2)n1)c1ccccc1,/,.,.,/,.,.,/
O=C(NC(=O)c1ccccc1O)c1ccc2c(c1)CCO2,.,25.3,.,.,.,.,.
COc1ccc(OC)c(CCNC(=O)Cc2ccc(NC(=O)C3=C(C)OCCS3)cc2)c1,.,.,.,.,.,.,/
COc1ccc(C(=O)Nc2nc3c(s2)Cc2cc(OC)ccc2-3)cc1,.,31.8,.,.,.,.,37.6
CC1CCN(C2CCN(C(=O)c3ccccc3F)CC2)CC1,.,28,.,.,.,.,.
CC(=O)c1ccc(NC2=C(N3CCOCC3)C(=O)c3ccccc3C2=O)cc1,.,54,.,.,.,.,38
Cc1ccccc1C(=O)Nc1nnc(-c2ccc(F)cc2)o1,.,.,.,.,.,.,/
COC(=O)CCC(=O)OC1(C)C(=O)C=C2C=C(C3CC3)N(C3CCCCC3)C=C2C1=O (configuration not stated),.,28.9,.,.,.,.,.
O=C(NC1(O)C(=O)c2ccccc2C1=O)c1c(Cl)cccc1Cl,.,71,.,/,.,.,79
O=C(Cc1nnc(NC(=O)c2ccccc2)s1)N/N=C/c1cccc(O)c1,.,.,.,.,.,.,/

# High-throughput results: PubChem BioAssay, The Scripps Research Institute Molecular Screening Center
